# In ChEMBL document CHEMBL1122952, “Thromboxane synthetase inhibitors (TXSI). Design, synthesis, and evaluation of a novel series of omega-pyridylalkenoic acids” (J Med Chem, 1985):
# Columns and labels:
# Type in all cases: functional
# Rattus norvegicus [1] = assay: Ex vivo percent inhibition against serum TXB2 production after 2 hr at dose 10 mg/kg by oral administration in rat
# Rattus norvegicus [2] = assay: Ex vivo percent inhibition against serum TXB2 production after 24 hr r at dose 1 mg/kg by oral administration in rat
# Outline: (§1)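 Male Sprague–Dawley rats, 7–8 weeks old, dosed orally. Controls got vehicle alone (2 mL/kg water with a little gum arabic). At 24 h, 1 mL blood was drawn from the abdominal aorta under pentobarbital anesthesia (50 mg/kg ip) and clotted 90 min at 25 °C. Serum TXB2 was measured by radioimmunoassay. % inhibition = [1 − (B/A)] × 100 versus untreated rats.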
# Rattus norvegicus [3] = assay: Ex vivo percent inhibition against serum TXB2 production after 24 hr r at dose 10 mg/kg by oral administration in rat; outline: as §1
smiles,measurement,setting,value
O=C(O)CCCC/C=C(\c1ccccc1)c1ccc[n+]([O-])c1,inhibition in vivo at 10 mg/kg,Rattus norvegicus [1],85%
NC(=O)CCCC/C=C(\c1ccccc1)c1cccnc1,inhibition in vivo at 10 mg/kg,Rattus norvegicus [1],93%
O=C(O)CCCCC/C=C(\c1ccccc1)c1cccnc1,inhibition in vivo at 1 mg/kg,Rattus norvegicus [2],24%
COC(=O)CCCC/C=C(\c1ccccc1)c1cccnc1,inhibition in vivo at 10 mg/kg,Rattus norvegicus [1],92%
CC(C)(CCC/C=C(\c1ccccc1)c1cccnc1)C(=O)O,inhibition in vivo at 1 mg/kg,Rattus norvegicus [2],14%
OCCCCC/C=C(\c1ccccc1)c1cccnc1,inhibition in vivo at 10 mg/kg,Rattus norvegicus [1],92%
O=C(O)CCCCCC/C=C(\c1ccccc1)c1cccnc1,inhibition in vivo at 1 mg/kg,Rattus norvegicus [2],17%
CC(C)CSC(CCC/C=C(\c1ccccc1)c1cccnc1)C(=O)O (stereo unspecified),inhibition in vivo at 1 mg/kg,Rattus norvegicus [2],8%
CCOC(=O)CCCC/C=C(\c1ccccc1)c1cccnc1,inhibition in vivo at 1 mg/kg,Rattus norvegicus [2],35%
same,inhibition in vivo at 10 mg/kg,Rattus norvegicus [1],90%
CC(C)(CCC/C=C(/c1cccnc1)c1cccs1)C(=O)O,inhibition in vivo at 1 mg/kg,Rattus norvegicus [2],17%
O=C(O)CCCCCCCC/C=C(\c1ccccc1)c1cccnc1,inhibition in vivo at 1 mg/kg,Rattus norvegicus [2],10%
same,inhibition in vivo at 10 mg/kg,Rattus norvegicus [1],92%
CC(C)(O)C(CCC/C=C(\c1ccccc1)c1cccnc1)C(=O)O (stereo unspecified),inhibition in vivo at 1 mg/kg,Rattus norvegicus [2],37%
O=C(O)CCCC/C=C(\c1ccccc1)c1cccnc1 [(E)-ISBOGREL],inhibition in vivo at 10 mg/kg,Rattus norvegicus [3],90%
same,inhibition in vivo at 1 mg/kg,Rattus norvegicus [2],53%
